Measurements as given in ChEMBL document CHEMBL4190362, “Synthesis, biological evaluation and quantitative structure-active relationships of 1,3-thiazolidin-4-one derivatives. A promising chemical scaffold endowed with high antifungal potency and low cytotoxicity” (Eur J Med Chem, 2017).

Tests used:
Candida albicans = assay: Antifungal activity against Candida albicans clinical isolates assessed as inhibition of microbial growth incubated for 24 hrs by broth microdilution method; assay type: functional
Outline: (§1)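 Twenty-two clinical Candida isolates (8 C. albicans, 4 C. glabrata, 3 C. tropicalis, 3 C. krusei, 2 C. parapsilosis, 2 C. sake) were identified by colony morphology and biochemistry and subcultured at 35 °C for purity. Compounds were dissolved in DMSO and tested by broth microdilution in Sabouraud dextrose broth per NCCLS/CLSI/EUCAST guidance. Values are geometric mean MIC per species (µg/mL).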

Escherichia coli = assay: Antibacterial activity against Escherichia coli assessed as inhibition of microbial growth incubated for 18 to 22 hrs by broth microdilution method; assay type: functional
Outline: (§2)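 Broth microdilution in Mueller-Hinton II broth following NCCLS recommendations; compounds dissolved in DMSO.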

Candida tropicalis = assay: Antifungal activity against Candida tropicalis clinical isolates assessed as inhibition of microbial growth incubated for 24 hrs by broth microdilution method; assay type: functional; outline: as §1
[1] = tested on: Streptococcus alpha-hemolyticus (Streptococcus sp.); assay: Antibacterial activity against Streptococcus Streptococcus alpha hemolyticus assessed as inhibition of microbial growth incubated for 18 to 22 hrs by broth microdilution method
[Candida] sake = Antifungal activity against Candida sake clinical isolates assessed as inhibition of microbial growth incubated for 24 hrs by broth microdilution method; assay type: functional; conditions: Fermentozyma sake; outline: as §1
Enterobacter = assay: Antibacterial activity against Enterobacter spp. assessed as inhibition of microbial growth incubated for 18 to 22 hrs by broth microdilution method; assay type: functional; outline: as §2
Enterococcus faecalis = assay: Antibacterial activity against Streptococcus faecalis assessed as inhibition of microbial growth incubated for 18 to 22 hrs by broth microdilution method; assay type: functional; outline: as §2
Pichia kudriavzevii = assay: Antifungal activity against Candida krusei clinical isolates assessed as inhibition of microbial growth incubated for 24 hrs by broth microdilution method; assay type: functional; outline: as §1
Nakaseomyces glabratus = assay: Antifungal activity against Candida glabrata clinical isolates assessed as inhibition of microbial growth incubated for 24 hrs by broth microdilution method; assay type: functional; outline: as §1
Proteus mirabilis = assay: Antibacterial activity against Proteus mirabilis assessed as inhibition of microbial growth incubated for 18 to 22 hrs by broth microdilution method; assay type: functional; outline: as §2
Staphylococcus aureus = assay: Antibacterial activity against Staphylococcus aureus assessed as inhibition of microbial growth incubated for 18 to 22 hrs by broth microdilution method; assay type: functional; outline: as §2
Klebsiella oxytoca = assay: Antibacterial activity against Klebsiella oxytoca assessed as inhibition of microbial growth incubated for 18 to 22 hrs by broth microdilution method; assay type: functional; outline: as §2
Candida parapsilosis = assay: Antifungal activity against Candida parapsilosis clinical isolates assessed as inhibition of microbial growth incubated for 24 hrs by broth microdilution method; assay type: functional; conditions: Lodderomyces parapsilosis; outline: as §1
Staphylococcus warneri = assay: Antibacterial activity against Staphylococcus warneri assessed as inhibition of microbial growth incubated for 18 to 22 hrs by broth microdilution method; assay type: functional; outline: as §2

| Structure (SMILES) | MIC (Candida albicans) | MIC (Escherichia coli) | MIC (Candida tropicalis) | MIC [1] | MIC ([Candida] sake) | MIC (Enterobacter) | MIC (Enterococcus faecalis) | MIC (Pichia kudriavzevii) | MIC (Nakaseomyces glabratus) | MIC (Proteus mirabilis) | MIC (Staphylococcus aureus) | MIC (Klebsiella oxytoca) | MIC (Candida parapsilosis) | MIC (Staphylococcus warneri) |
| --- | --- | --- | --- | --- | --- | --- | --- | --- | --- | --- | --- | --- | --- | --- |
| O=C1CS/C(=N/N=C\c2cccnc2)N1 | 8 µg/mL | ≥ 256 µg/mL | 16 µg/mL | ≥ 256 µg/mL | 16 µg/mL | ≥ 256 µg/mL | ≥ 256 µg/mL | 16 µg/mL | 8 µg/mL | ≥ 256 µg/mL | ≥ 256 µg/mL | ≥ 256 µg/mL | 16 µg/mL | ≥ 256 µg/mL |
| C/C(=N/N=C1\NC(=O)CS1)c1cccnc1 | 256 µg/mL | ≥ 256 µg/mL | 256 µg/mL | ≥ 256 µg/mL | 256 µg/mL | ≥ 256 µg/mL | ≥ 256 µg/mL | 256 µg/mL | 256 µg/mL | ≥ 256 µg/mL | ≥ 256 µg/mL | ≥ 256 µg/mL | 256 µg/mL | ≥ 256 µg/mL |
| O=C1CS/C(=N/N=C\c2ccncc2)N1 | 256 µg/mL | ≥ 256 µg/mL | 256 µg/mL | ≥ 256 µg/mL | 256 µg/mL | ≥ 256 µg/mL | ≥ 256 µg/mL | 256 µg/mL | 256 µg/mL | ≥ 256 µg/mL | ≥ 256 µg/mL | ≥ 256 µg/mL | 256 µg/mL | ≥ 256 µg/mL |
| O=C1CS/C(=N/N=C\c2c[nH]c3ccccc23)N1 | 128 µg/mL | ≥ 256 µg/mL | 8 µg/mL | ≥ 256 µg/mL | 256 µg/mL | ≥ 256 µg/mL | ≥ 256 µg/mL | 16 µg/mL | 16 µg/mL | ≥ 256 µg/mL | ≥ 256 µg/mL | ≥ 256 µg/mL | 256 µg/mL | ≥ 256 µg/mL |
| O=C1CS/C(=N/N=C\c2ccc3c(c2)OCO3)N1 | 256 µg/mL | ≥ 256 µg/mL | 256 µg/mL | ≥ 256 µg/mL | 256 µg/mL | ≥ 256 µg/mL | ≥ 256 µg/mL | 256 µg/mL | 256 µg/mL | ≥ 256 µg/mL | ≥ 256 µg/mL | ≥ 256 µg/mL | 256 µg/mL | ≥ 256 µg/mL |
| O=C1CS/C(=N/N=C\c2cccc3ccccc23)N1 | 256 µg/mL | ≥ 256 µg/mL | 256 µg/mL | ≥ 256 µg/mL | 256 µg/mL | ≥ 256 µg/mL | ≥ 256 µg/mL | 256 µg/mL | 256 µg/mL | ≥ 256 µg/mL | ≥ 256 µg/mL | ≥ 256 µg/mL | 256 µg/mL | ≥ 256 µg/mL |
| C/C(=N/N=C1\NC(=O)CS1)c1ccc2ccccc2c1 | 32 µg/mL | ≥ 256 µg/mL | 32 µg/mL | ≥ 256 µg/mL | 256 µg/mL | ≥ 256 µg/mL | ≥ 256 µg/mL | 16 µg/mL | 16 µg/mL | ≥ 256 µg/mL | ≥ 256 µg/mL | ≥ 256 µg/mL | 256 µg/mL | ≥ 256 µg/mL |
| C/C(=N/N=C1\NC(=O)CS1)c1cc2ccccc2oc1=O | 256 µg/mL | ≥ 256 µg/mL | 256 µg/mL | ≥ 256 µg/mL | 256 µg/mL | ≥ 256 µg/mL | ≥ 256 µg/mL | 256 µg/mL | 16 µg/mL | ≥ 256 µg/mL | ≥ 256 µg/mL | ≥ 256 µg/mL | 256 µg/mL | ≥ 256 µg/mL |
| C/C(=N\N=C1/NC(=O)CS1)c1cc2ccccc2o1 | 2 µg/mL | ≥ 256 µg/mL | 2 µg/mL | ≥ 256 µg/mL | 2 µg/mL | ≥ 256 µg/mL | ≥ 256 µg/mL | 2 µg/mL | 8 µg/mL | ≥ 256 µg/mL | ≥ 256 µg/mL | ≥ 256 µg/mL | 2 µg/mL | ≥ 256 µg/mL |
| C/C(=N/N=C1\NC(=O)CS1)c1ccc2ccc3ccccc3c2c1 | 4 µg/mL | ≥ 256 µg/mL | 4 µg/mL | ≥ 256 µg/mL | 16 µg/mL | ≥ 256 µg/mL | ≥ 256 µg/mL | 8 µg/mL | 4 µg/mL | ≥ 256 µg/mL | ≥ 256 µg/mL | ≥ 256 µg/mL | 16 µg/mL | ≥ 256 µg/mL |
| C/C(=N/N=C1\NC(=O)CS1)c1cccc2ccccc12 | 2 µg/mL | ≥ 256 µg/mL | 16 µg/mL | ≥ 256 µg/mL | 2 µg/mL | ≥ 256 µg/mL | ≥ 256 µg/mL | 16 µg/mL | 2 µg/mL | ≥ 256 µg/mL | ≥ 256 µg/mL | ≥ 256 µg/mL | 2 µg/mL | ≥ 256 µg/mL |
| O=C1CS/C(=N/N=C\c2ccccn2)N1 | 2 µg/mL | ≥ 256 µg/mL | 2 µg/mL | ≥ 256 µg/mL | 2 µg/mL | ≥ 256 µg/mL | ≥ 256 µg/mL | 4 µg/mL | 8 µg/mL | ≥ 256 µg/mL | ≥ 256 µg/mL | ≥ 256 µg/mL | 2 µg/mL | ≥ 256 µg/mL |
| CC(=O)c1ccc(/C(C)=N\N=C2/NC(=O)CS2)cc1 | 2 µg/mL | ≥ 256 µg/mL | 2 µg/mL | ≥ 256 µg/mL | 8 µg/mL | ≥ 256 µg/mL | ≥ 256 µg/mL | 8 µg/mL | 2 µg/mL | ≥ 256 µg/mL | ≥ 256 µg/mL | ≥ 256 µg/mL | 2 µg/mL | ≥ 256 µg/mL |
| C/C(=N/N=C1\NC(=O)CS1)c1ccncc1 | 16 µg/mL | ≥ 256 µg/mL | 8 µg/mL | ≥ 256 µg/mL | 256 µg/mL | ≥ 256 µg/mL | ≥ 256 µg/mL | 16 µg/mL | 16 µg/mL | ≥ 256 µg/mL | ≥ 256 µg/mL | ≥ 256 µg/mL | 256 µg/mL | ≥ 256 µg/mL |
| C/C(=N/N=C1\NC(=O)CS1)c1ccc2c(c1)OCCO2 | 4 µg/mL | ≥ 256 µg/mL | 4 µg/mL | ≥ 256 µg/mL | 8 µg/mL | ≥ 256 µg/mL | ≥ 256 µg/mL | 8 µg/mL | 4 µg/mL | ≥ 256 µg/mL | ≥ 256 µg/mL | ≥ 256 µg/mL | 16 µg/mL | ≥ 256 µg/mL |
| C/C(=N/N=C1\NC(=O)CS1)c1ccc([N+](=O)[O-])cc1 | 4 µg/mL | ≥ 256 µg/mL | 8 µg/mL | ≥ 256 µg/mL | 16 µg/mL | ≥ 256 µg/mL | ≥ 256 µg/mL | 4 µg/mL | 8 µg/mL | ≥ 256 µg/mL | ≥ 256 µg/mL | ≥ 256 µg/mL | 16 µg/mL | ≥ 256 µg/mL |
| C/C(=N/N=C1\NC(=O)CS1)c1c[nH]c2ccccc12 | 4 µg/mL | ≥ 256 µg/mL | 8 µg/mL | ≥ 256 µg/mL | 16 µg/mL | ≥ 256 µg/mL | ≥ 256 µg/mL | 2 µg/mL | 8 µg/mL | ≥ 256 µg/mL | ≥ 256 µg/mL | ≥ 256 µg/mL | 4 µg/mL | ≥ 256 µg/mL |
